Reference: the EternaBench riboswitch data

Tested on: MS2 coat protein
Assay: apparent Kd, MS2 coat protein; higher = weaker binding; RNA-MaP array; FMN 200 µM where present
In short: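 SNAP-549-labelled MS2 coat protein, doubled from 0.7 or 1.5 nM to 3 µM, was titrated over designs transcribed by stalled E. coli RNA polymerase on Illumina sequencing-chip clusters. Titrations were run without and then with constant ligand in 100 mM Tris-HCl pH 7.5, 80 mM KCl, 4 mM MgCl2, BSA, DTT, yeast tRNA and Tween-20. The apparent Kd is the median of filtered per-cluster fits to green signal normalised to red-channel RNA signal and control-cluster median Fmax.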

[1] = designed as: OFF switch for flavin mononucleotide, no ligand
[2] = ligand present: flavin mononucleotide, designed as: OFF switch for flavin mononucleotide
[3] = designed as: ON switch for flavin mononucleotide, no ligand
[4] = ligand present: flavin mononucleotide, designed as: ON switch for flavin mononucleotide

| Sequence | apparent Kd [1] [nM] | apparent Kd [2] [nM] | apparent Kd [3] [nM] | apparent Kd [4] [nM] |
| --- | --- | --- | --- | --- |
| UUGAUAAGGAGAGGAUAUGGACAUGAGGAUCACCCAUGUACAUGGGAAUAUAUACUGAAUUUUUACUAGAAGGCUUACAUAUUU | 14.7 | 13 | – | – |
| GGUAAGAUGCAGAAGGUGUUAGCUAGAGCUACGACAUGAGGAUCACCCAUGUACUAGAAACAGUACAAGGAUAUGCAUCUUACU | – | – | 18.9 | 6.53 |
| AUUUAUGGCCAGAAGGACAUGAGGAUCACCCAUGUAGGAUAUGGACGAUUUUGCUUGGCGGUUCGUUUAGGAAGCACCGGUGGU | – | – | 23.8 | 7.18 |
| GCAGGUUAAGUCAGGAUAUACCUAUGGAUACAUAGGUAGAAGGGACAUGAGGAUCACCCAUGUGUCUCGCCUGC | 87.8 | 148 | – | – |
| GGGUGACAUGAGGAUCACCCAUGUCAGGAUAUGGGCCCGGGUUUGAAAGGGCCCGGGCCCAGAAGGGACUGCCC | 55.3 | 127 | – | – |
| AGCUAGUCAGGAUAUACGAACAUGUCAAAAGACGAGAACGGACAUGAGGAUCACCCAUGUAGAAGGGACUAGCA | 55 | 325 | – | – |
| GGACGUCACAUUUACAUGAGGAUCACCCAUGUCAAAAGACAUGAGGAUAUGGAUGCGAAACGCAUCCAGAAGGCAUGGACGUCC | – | – | 286 | 27.8 |
| UUUUAACAUGAGGAUCACCCAUGUGAGGAUAUCGAAAUUUAUAUUUAUAUUAAUUUUACGAGAAGGCACAUUUU | 112 | 125 | – | – |
| CGCAAGUCAGGAUAUUCGACAGGUAAAUCAGUGGAUCAGUAGGAGAAGGGACAUGAGGAUCACCCAUGUAUGUA | 49.7 | 29.6 | – | – |
| UUUUUGUGAGGAUAUGGAAUAUCUUCUAUUUAUUAUUAAUUCCAGAAGGCACAUGAGGAUCACCCAUGUAUUUU | 19.9 | 25.2 | – | – |
| CUGAUGUGAGGAUAUCUAAAAGAAACUGGGCAAAUACCCAGAGAGAAGGCACAUGAGGAUCACCCAUGUAACGA | 21.3 | 86.8 | – | – |
| CAUUAAUUCAUUAUAGUUAUUAUACAGGAUAUGUUACAUGAGGAUCACCCAUGUUAUCAUGGUAAACAGAAGGGUAUAUAAAGU | 33.5 | 57.5 | – | – |
| UAUAAAAUAGGAUGACAUGAGGAUCACCCAUGUUGCGCGAGGAGAAGGCCCAUUCGGCAACUAUGGGAGGAUAUCCAUCGCCUG | – | – | 66.5 | 24.1 |
| AAGAAGUAAGGAUAUGCAUGGCGGGACUUGCGUCGUGGCGUGCAGAAGGUACAUGAGGAUCACCCAUGUAAAGA | 27.2 | 15.4 | – | – |
| CUGCCUUAUGUAGGAUAUGCAUAGCAUUGCUAUGCAGAAGGACAUGAGGAUCACCCAUGUAUGUUAUCAAUACAUAUCUGGCAG | 17.5 | 54.5 | – | – |
| UGUCGGAGCAGAGGAUAUUACAUGAGGAUCACCCAUGUAUGGACCAAUAGCUGGAAACAGCAAUGUAAGAAGGCUGCUCCGACA | 18.3 | 215 | – | – |
| GCGUGGUUCUAGAAGGUGCUAGCGAUAAGCUAGCAAGGAUAUAGACAUGAGGAUCACCCAUGUCUUAGUGAAAUGGACACACGC | – | 5.09 | – | – |
| UGGCUACAUGAGGAUCACCCAUGUCAGGAUAUGCCGUUGGAUUGCCUUCGUCGUUCGGGUAGAAGGGACUGCGU | 30.3 | 27.5 | – | – |
| CGCUGUCACGCAGGAUAUGCAUUGGAUUACAAUGCAGAAGGGCGAUAACAUGAGGAUCACCCAUGUGUAGACAGUGAAGAAGAG | – | – | 145 | 27.2 |

| Sequence | apparent Kd [1] [nM] | apparent Kd [2] [nM] | apparent Kd [3] [nM] | apparent Kd [4] [nM] |
| --- | --- | --- | --- | --- |
| UUGAUUAUACAAGGAUAUCAAUUGUAUACAAGUCUUACAUGAGGAUCACCCAUGUUAAAUUUUUUUGAGAAGGUGUAUUGUCAG | – | – | 40.2 | 24 |
| AAAACACAUGAGGAUCACCCAUGUGAGGAUAUCGUGCAGUAGACGAAAGUCUACUGCACGAGAAGGCACAAGGA | 49 | 81.3 | – | – |
| CUUUUGUUAGGAUAUUAGUAGUAAAUAAAUAAAAUUACUACUGAGAAGGCACAUGAGGAUCACCCAUGUUCCUC | 26 | 31.4 | – | – |
| AAGCUGCGCCAGAAGGGACCGACAUGAGGAUCACCCAUGUCCACAAGAGUCAGGAUAUGGCGUGGAGGCUCGUUCAAGUCCAGG | – | – | 13.5 | 5.73 |
| UAAGUCUAAUGAGGAUAUCGUAAUGAAACAUUAUGAGAAGGCAUACAAUCAUGAGGACAUGAGGAUCACCCAUGUUGUGACCAU | – | – | 33.6 | 16.2 |
| UACAAUCUAUCUGAGGAUAUCAUGAAAAAAACAUGAGGAUCACCCAUGUGCAGGAAAACUGCAUAUGAGAAGGCAGAUAGAUUGU | – | – | 770 | 25.7 |
| UACGGACAUGAGGAUCACCCAUGUGAGGAUAUCGAUAACGAUAGCAUAAUAUAAUCGGCGAGAAGGCACAGCGU | 32.7 | 40.9 | – | – |
| GUGUACAGAGGAUAUACAUAAGCUAGGAAACUAGCAACUUCACAUGAGGAUCACCCAUGUAGAAGGCUGUACAC | 13.9 | 17.8 | – | – |
| UAAAAACAUGAGGAUCACCCAUGUGAGGAUAUCGAAAAAAAAAAAUUAAAAAAGGAAGCGAGAAGGUACGGGAU | 53.1 | 49.6 | – | – |
| AUAAAACAUGAGGAUCACCCAUGUCAGGAUAUACCAUUCCCAUGCCAGCAUUAAAAUGGUAGAAGGGACAUGGC | 49.2 | 27.2 | – | – |
| UGGUACAUGGGAGGAUAUCAUGUGAUAACAUGAGGAUCACCCAUGUCGAUGGAGACAUCGGAGAUUGAGAAGGCCCAUGUACCU | – | – | 1190 | 96.5 |
| CAGACCGGCGCAGGAUAUGUCGACAUGAGGAUCACCCAUGUAAGCCUUGUCUGGUCCGGUGUGUGACAGAAGGGUGUCGGCCAA | 29.5 | 21.9 | – | – |
| CCUAAGGACACAGGAUAUAGCGUGGUGGCCGGGCUCCAACGGCGAGCGGCGCUAGAAGGGUGACCACAUGAGGAUCACCCAUGU | – | – | 506 | 161 |
| GCCUUAUCCGUCAGGAUAUACAGUUGUUAGUUGUUGUAGAAGGGACAUGAGGAUCACCCAUGUACAUUACAUUG | 21.2 | 22.6 | – | – |
| GUGAGUGGUCAGGAUAUGCUGUACAAAAGUACAGCAGAAGGGACUACAUGAGGAUCACCCAUGUUUACUUCAUG | 268 | 311 | – | – |
| AUUCUAAUAGCAGGAUAUCCCAGUAUCCUAAGUCAAAAGUUUUUGACAUGAGGAUCACCCAUGUGGGAGAAGGGCUCUGGAUAA | 111 | 65.8 | – | – |
| UGAGAUGUAGUAGGAUAUCAGGUUACAUGAGGAUCACCCAUGUUAGAUUGGUGGAUAGAUGUUGAUGAGAAGGACUUUUGAGUU | 63.5 | 100 | – | – |
| UGAGCAUCAGGAUAUACGUGACGACCGUGAGGUCGAAGGUUACAUGAGGAUCACCCAUGUAGAAGGGAUGUUCU | 26.5 | 57.9 | – | – |
| GUAGUUAGUAGAGGAUAUUAAUAUGUGUAAUAUUGAGAAGGUUACAUGAGGAUCACCCAUGUGAUCAAUCACUGUUAAGGUUGC | 6.97 | 7.06 | – | – |

| Sequence | apparent Kd [1] [nM] | apparent Kd [2] [nM] | apparent Kd [3] [nM] | apparent Kd [4] [nM] |
| --- | --- | --- | --- | --- |
| GGAUGACAAAGUCAUCCAAUACGAACAUGAGGAUCACCCAUGUAGGAUAUCGUACUCAAAGAGUACGAGAAGGACAUGUGCCUU | 37.6 | 236 | – | – |
| UUUUUCUCAGGAUAUACAUGAGGAUCACCCAUGUAUAUUAGGAAUAAUACAUGGGAAUGUAGAAGGGAGCUCAU | 128 | 98.4 | – | – |
| GAUUGACAUGAGGAUCACCCAUGUGAGGAUAUCGGCCGGACCUUGUUAGCUUCCAUCGUGAGAAGGCACAUAGG | 30.4 | 31.5 | – | – |
| CUCAGCUCGUCAGGAUAUACGUCACUGCUUCGGCAGUGUGGUAAGAUCACAUGAGGAUCACCCAUGUAGAAGGGACGAGCUGAA | 12.8 | 266 | – | – |
| AUUUAGUGCGAGAAGGCGUGGUCACAUGAGGAUCACCCAUGUCAGUACACGAGGAUAUCGAUUCGCUAUGUAAACAUAUGCGAC | – | – | 66.8 | 6.62 |
| UAUUCACAUGAGGAUCACCCAUGUAGAAGGCCGAGCCUGGCCACGGUUACACGCCGUGGAGAGCCGGAGGAUAUACAGCUGGUG | 111 | 30.9 | – | – |
| UCUGCCGCCGUGAGGAUAUGCCCAAAUAAAAGCGGGCAGAAGGCACAUGAGGAUCACCCAUGUCCUGCGGUUUU | 22.1 | 93.6 | – | – |
| UGUAUAUAGGCAGGAUAUACAUGAAUAUAUAUGAUGUAGUAUGAUGUAACAUGAGGAUCACCCAUGUAGAAGGGCCAGUGUAUA | 73.8 | 144 | – | – |
| UAUAUAUAGUAAGGAUAUGUAAUUAUUUUAUACACAGAAGGUACUGACAUGAGGAUCACCCAUGUUUUAGUGUGGGCAUGUAGA | 55.3 | 86.5 | – | – |
| AAUCGAUGAUCAGGAUAUGUGGAGCCUCUAAGCGAAGAGGCGUACAUGAGGAUCACCCAUGUGACACAGAAGGGAUACAUGCGG | – | – | 64.2 | 8.2 |
| CCUCUACAUGAGGAUCACCCAUGUGAGGAUAUGCGAGGCACGCCCGAUGGGCGCGCCGGUAGAAGGCAUGUGGU | 23.6 | 49.4 | – | – |
| CAGAGUUGGUAAGGAUAUCCCACAUUAUUCUGACCCGUGCAAGCUACAUGAGGAUCACCCAUGUGGGAGAAGGUGCGUUAAAGA | 39 | 35 | – | – |
| AUACCUUAUGAGAAGGCGGUCAUGAAACAUGAUCGAGGAUAUCAUGUAAACAUGAGGAUCACCCAUGUAUGGGUAUUAUGGUAC | – | – | 38.2 | 10.2 |
| GGGAGACAUGAGGAUCACCCAUGUGAAAACGUGGCAGGAUAUGCAUGGAAACCAUACUGUGCAGAAGGGCCUUGUC | – | – | 60.5 | 33.1 |
| AAUUGGAUGCAGAAGGCAUGGACGACUCGUCACAUUAACAUGAGGAUCACCCAUGUAAAAUAACAUGAGGAUAUGCAUCCUAAA | – | – | 9.81 | 6.15 |
| UGUUGUAUUACAGGAUAUCUAUGAUUAUUAUUUAGAGAAGGGUAUUCACAUGAGGAUCACCCAUGUAUAUACGAGGAAGUUGUG | – | – | 40.7 | 48.7 |
| GACUGACAUGAGGAUCACCCAUGUAUUCGAGCAUGAGGAUAUAUGACUCGUCAUCGGCGGAUAGAAGGCAUGGUUG | – | – | 162 | 212 |
| AAAAAGGCAGGAUAUACAAAAAAAUUUUUAAAAAAAAAAAAACAUGAGGAUCACCCAUGUAGAAGGGCCAAAAA | 54.2 | 51.7 | – | – |
